Data set [1] has as its system Actinomyces viscosus. The experiment in a line: Minimum inhibitory concentration against Actinomyces viscosus. Format: functional. In short, it runs like this: (§1)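 Tube dilution in trypticase soy broth, threefold dilutions from 1000 to 0.1 μg/mL. Stocks were 1 mg/100 μL in EtOH or Me₂SO. The inoculum was 50 μL of 10⁸ cfu/mL log-phase A. viscosus M100-2000, incubated aerobically at 37 °C. MIC was read visually at 24 h.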

Data set [2] relates to Actinomyces viscosus. In words: Compound was tested against Actinomyces viscosus. It is filed as functional.
Data set [3] in a line: Dissociation constant of the compound. Format: physicochemical. The gist of the method: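 Spectroscopic pKa in 0.01 M phosphate buffers without cosolvent, below 10⁻⁴ M. Only pH values giving >60% ionization were used. The analytical wavelength was the longest λmax at pH 12 (260–370 nm). The value is the average of triplicate determinations.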
The nature of data set [4]: Partition coefficient (logP). Format: physicochemical. The conditions noted are these: octanol/water. The gist of the method:
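log P calculated, not measured: 3.27 for salicylanilide plus π of the 4'-substituent plus π of R' (phenolic hydrophobicity substituent constants).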

Data set [5] is described as follows: Partition coefficient (logD). It is filed as physicochemical. The conditions noted are these: octanol/water. The gist of the method:
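logD calculated at pH 7.2 as log D = log P + log[1/(1 + 10^(pH−pKa))], using the calculated log P and spectroscopic pKa.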

Data set [6] has as its system Actinomyces viscosus. The experiment in a line: Compound was tested for it's inhibitory activity against Actinomyces viscosus M100-2000. Format: functional, organism-based.
The subject of data set [7] is Streptococcus mutans. In words: The compound was tested for it's inhibitory activity against Streptococcus mutans. Format: functional, organism-based.
Data set [8] has as its system Streptococcus mutans. In words: Maximum percentage inhibition against Streptococcus mutans at a concentration of 0.2% w/v. It is filed as functional. The gist of the method: (§2)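 Bovine enamel slabs (4 × 8 mm) were autoclaved in PBS pH 7.5, coated with human saliva (1 h, 37 °C), dipped in drug solution at the stated w/v for 2 min, then rinsed. They were incubated 24 h at 37 °C in 1% sucrose-supplemented medium inoculated with the plaque-forming organism. Tooth-adherent, glass-adherent and nonadherent fractions were read by OD540. Water-dipped slabs served as controls. Run in triplicate.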

The subject of data set [9] is Actinomyces viscosus. In words: Maximum percentage inhibition against Actinomyces viscosus M-100-2000 at a concentration of 0.2% w/v.
The subject of data set [10] is Actinomyces viscosus. In words: Maximum percentage inhibition against Actinomyces viscosus 6715-13WT at a concentration of 0.1% w/v. It is filed as functional. The conditions noted are these: in the assay text read “M-100-2000” for “6715-13WT”. The gist of the method:
as §2

Data set [11] concerns Streptococcus mutans. The experiment in a line: Maximum percentage inhibition against Streptococcus mutans at a concentration of 0.1% w/v. Format: functional. The gist of the method:
as §2

Data set [12] has as its system Actinomyces viscosus. The experiment in a line: Minimum inhibitory concentration against Actinomyces viscosus M100-2000; NE is Not Effective. Format: functional, organism-based. The gist of the method:
as §1

In brackets after ≈: the same amount, converted by molar mass. Activity calls are given as the source filed them.

Usually MIC stands for the smallest concentration in the dilution series that meets the test's criterion for growth inhibition. In general, pKa refers to the negative logarithm of the acid dissociation constant. Lower therefore signals a group that gives up its proton readily. What is called logP is the decadic logarithm of the partition coefficient of the neutral form, usually between octanol and water. A low value points to a more hydrophilic compound. One may read the logD as lipophilicity at a set pH, counting ionised and neutral species. Lower therefore signals a more hydrophilic compound. Turning to `CCCCS(=O)(=O)c1ccc(O)c(C(=O)Nc2ccc(Br)cc2)c1`, in the data set on Actinomyces viscosus [1], the MIC was found to be 20 µg/mL (≈ 48.5 µM). Moreover, the “Log 1/MIC” value with Actinomyces viscosus [2] worked out at 4.31. Moreover, in data set [3], the pKa turned out to be 5.2. The logP in [4] stood at 4.12. The molecule further returned a logD in data set [5] of 2.48.

In turn, `CCCCCCCCCCCCS(=O)(=O)c1ccc(O)c(C(=O)Nc2cccc(C(F)(F)F)c2)c1` registered an MIC against Actinomyces viscosus [1] of 0.1 µg/mL (≈ 0.195 µM).

What is called IC50 is the midpoint of a concentration-inhibition curve. Low values mean greater potency, high ones weaker potency. One may read the inhibition as the share of the control response that was lost under treatment. A high value points to strong suppression. As for `O=C(Nc1ccc(Br)cc1)c1cc(Br)cc(Br)c1O` [TRIBROMSALAN], the IC50 in the data set with Actinomyces viscosus [6] turned out to be 880 µM; in the data set with Streptococcus mutans [7], 1.2 mM. Also, in the data set with Actinomyces viscosus [1], the MIC amounted to 0.5 µg/mL (≈ 1.11 µM). The inhibition at 0.2 % strength turned out to be 46% in the data set with Streptococcus mutans [8] and 53% with Actinomyces viscosus [9].

On to `CCCCCCCCS(=O)(=O)c1ccc(O)c(C(=O)Nc2ccc([N+](=O)[O-])cc2)c1`, for which the MIC against Actinomyces viscosus [1] came out at 1 µg/mL (≈ 2.3 µM).

Regarding `CCCCCCCCCCCCS(=O)(=O)c1ccc(O)c(C(=O)Nc2ccc(Br)cc2)c1`, the MIC in the data set with Actinomyces viscosus [1] turned out to be 0.5 µg/mL (≈ 0.953 µM). The “Log 1/MIC” value in the data set on Actinomyces viscosus [2] is 6.02. The molecule further returned a pKa in [3] of 5.2. In data set [4], this molecule came in with a logP of 8.44. In [5], this molecule displayed a logD of 6.49.

Turning to `CCCCCCCCCCCCS(=O)(=O)c1ccc(O)c(C(=O)Nc2ccc([N+](=O)[O-])cc2)c1`, the MIC against Actinomyces viscosus [1] stood at 0.5 µg/mL (≈ 1.02 µM).

In the case of `CS(=O)(=O)c1ccc(O)c(C(=O)Nc2ccc(C(F)(F)F)cc2)c1`, in the data set with Actinomyces viscosus [1], the lowest concentration to inhibit growth (MIC) was 1000 µg/mL (≈ 2780 µM). In addition, the “Log 1/MIC” value with Actinomyces viscosus [2] came out at 2.56. For the same molecule, in data set [3], the pKa was determined as 6.2. In data set [4], this molecule showed a logP of 2.52. The logD in [5] was 1.48.

On to `CCCCCCCCCCS(=O)(=O)c1ccc(O)c(C(=O)Nc2cccc(C(F)(F)F)c2)c1`, for which the IC50 is 680 µM in the data set with Actinomyces viscosus [6] and 2.3 mM in the data set on Streptococcus mutans [7]. Further, the values for the inhibition at 0.1 % strength with Actinomyces viscosus [10] and in the data set on Streptococcus mutans [11] were 83% and 47%, respectively. Further, the MIC in the data set with Actinomyces viscosus [1] amounted to 0.5 µg/mL (≈ 1.03 µM).

As for `CS(=O)(=O)c1ccc(O)c(C(=O)Nc2ccc(Br)cc2)c1`, the MIC against Actinomyces viscosus [1] was at least 1000 µg/mL.

The molecule `CCCCCCCCS(=O)(=O)c1ccc(O)c(C(=O)Nc2ccc(C(F)(F)F)cc2)c1` registered an MIC against Actinomyces viscosus [1] of 0.5 µg/mL (≈ 1.09 µM). In addition, in the data set on Actinomyces viscosus [2], the “Log 1/MIC” value is 5.96. The molecule also gave a pKa in data set [3] of 6.2. The same molecule displayed a logP in [4] of 6.3. Besides, in [5], the logD amounted to 5.26.

On to `CCCCCCCCCCCCS(=O)(=O)c1ccc(O)c(C(=O)Nc2ccc(C(F)(F)F)cc2)c1`, for which the MIC with Actinomyces viscosus [1] was found to be 0.05 µg/mL (≈ 0.0973 µM). In addition, the Log 1/MIC in the data set on Actinomyces viscosus [2] was 7.01. In data set [3], the pKa stood at 6.2. Moreover, the logP in [4] was determined as 8.46. Also, the logD in data set [5] worked out at 7.42.

In the data set on Actinomyces viscosus [1], `CCCCCCCCCCCCS(=O)(=O)c1ccc(O)c(C(=O)Nc2ccc(C#N)cc2)c1` yielded an MIC of 1 µg/mL (≈ 2.12 µM).

Consider `CCCCCCS(=O)(=O)c1ccc(O)c(C(=O)Nc2ccc(Br)cc2)c1`, for which, in the data set on Actinomyces viscosus [1], the lowest concentration to inhibit growth (MIC) was 5 µg/mL (≈ 11.4 µM). Moreover, in the data set with Actinomyces viscosus [2], the “Log 1/MIC” value stood at 4.94. In data set [3], the pKa came to 5.2. For the same molecule, the logP in [4] is 5.2. This molecule also returned a logD in data set [5] of 3.2.

As to `CCCCS(=O)(=O)c1ccc(O)c(C(=O)Nc2ccc(C(F)(F)F)cc2)c1`, the MIC against Actinomyces viscosus [1] was 20 µg/mL (≈ 49.8 µM). In the data set on Actinomyces viscosus [2], the “Log 1/MIC” value came to 4.31. Also, in data set [3], the pKa came out at 6.2. Moreover, in [4], the logP turned out to be 4.14. This molecule also registered a logD in data set [5] of 3.1.

Consider `CCCCCCCCCCS(=O)(=O)c1ccc(O)c(C(=O)Nc2ccc(C(F)(F)F)cc2)c1`, for which the values for the IC50 in the data set with Actinomyces viscosus [6] and with Streptococcus mutans [7] were 90 µM and 1.9 mM, respectively. In addition, in the data set on Actinomyces viscosus [1], the MIC is 0.1 µg/mL (≈ 0.206 µM). For the same molecule, the “Log 1/MIC” value with Actinomyces viscosus [2] is 6.69. For the same molecule, the pKa in [3] worked out at 6.2. In data set [4], this molecule came in with a logP of 7.38. Moreover, in data set [5], the logD turned out to be 6.34. The inhibition at 0.2 % strength amounted to 76% with Streptococcus mutans [8] and 95% in the data set on Actinomyces viscosus [9].

Molecule `CCCCCCCCCCS(=O)(=O)c1ccc(O)c(C(=O)Nc2ccc(Br)cc2)c1` gave an MIC in the data set on Actinomyces viscosus [1] of 0.5 µg/mL (≈ 1.01 µM). The “Log 1/MIC” value in the data set on Actinomyces viscosus [2] is 6. In addition, the pKa in data set [3] came out at 5.2. Further, in [4], the logP was found to be 7.36. Besides, the logD in [5] turned out to be 5.36.

For the molecule `CCCCCCCCCCCCCCS(=O)(=O)c1ccc(O)c(C(=O)Nc2cccc(C(F)(F)F)c2)c1`, in the data set with Actinomyces viscosus [12], the MIC entry was “inactive”.

Molecule `CS(=O)(=O)c1ccc(O)c(C(=O)Nc2ccccc2)c1` came in with an MIC against Actinomyces viscosus [1] of at least 1000 µg/mL.

For the molecule `CCCCCCCCCCCCCCS(=O)(=O)c1ccc(O)c(C(=O)Nc2ccc([N+](=O)[O-])cc2)c1`, in the data set with Actinomyces viscosus [1], the MIC was 0.5 µg/mL (≈ 0.964 µM).

`CCCCCCCCCCS(=O)(=O)c1ccc(O)c(C(=O)Nc2ccc([N+](=O)[O-])cc2)c1`: the IC50 in the data set on Actinomyces viscosus [6] is 230 µM; in the data set with Streptococcus mutans [7] it was 0.19 mM. The molecule further had an MIC in the data set on Actinomyces viscosus [1] of 0.5 µg/mL (≈ 1.08 µM). The inhibition at 0.2 % strength is 80% with Streptococcus mutans [8] and 93% in the data set on Actinomyces viscosus [9].

`CCCCCCCCCCCCCCS(=O)(=O)c1ccc(O)c(C(=O)Nc2ccc(C(F)(F)F)cc2)c1`: the MIC entry with Actinomyces viscosus [12] is “inactive”.

In the data set with Actinomyces viscosus [1], `CCCCCCS(=O)(=O)c1ccc(O)c(C(=O)Nc2ccc(C(F)(F)F)cc2)c1` had a minimal inhibitory concentration (MIC) of 5 µg/mL (≈ 11.6 µM). Further, the “Log 1/MIC” value in the data set with Actinomyces viscosus [2] was 4.94. Further, the pKa in [3] came to 6.2. In data set [4], this molecule showed a logP of 5.22. The molecule also showed a logD in data set [5] of 4.18.

`CCCCCCCCCCCCS(=O)(=O)c1ccc(O)c(C(=O)Nc2ccc(OC)cc2)c1` showed an MIC in the data set on Actinomyces viscosus [1] of 1000 µg/mL (≈ 2100 µM).

The record behind these values is ChEMBL document CHEMBL1123206, “5-(Alkylsulfonyl)salicylanilides as potential dental antiplaque agents” (J Med Chem, 1986).
